Experimental data reported in ChEMBL document CHEMBL4665741, “Synthesis and biological evaluation of thiazole derivatives on basic defects underlying cystic fibrosis” (Bioorg Med Chem Lett, 2020).
Activity calls are given as the source filed them. The rule behind the calls is not given here.

Assays:
Assay type in all cases: cell-based
[1] = system: Cystic fibrosis transmembrane conductance regulator (Homo sapiens), P13569 [F508del]; experiment: Corrector activity at CFTR F508del mutant (unknown origin) expressed in forskolin/VX-770-stimulated human CFBE41o- cells co-expressing HS-YFP assessed as increase in iodide influx measuring HS-YFP quenching at 2 to 10 uM incubated for 24 hrs by fluorescent method; conditions: dose microM 2-10, time 24.0 hrs
Cystic fibrosis transmembrane conductance regulator (Homo sapiens), P13569 [F508del], sequence (P13569 as listed by the source): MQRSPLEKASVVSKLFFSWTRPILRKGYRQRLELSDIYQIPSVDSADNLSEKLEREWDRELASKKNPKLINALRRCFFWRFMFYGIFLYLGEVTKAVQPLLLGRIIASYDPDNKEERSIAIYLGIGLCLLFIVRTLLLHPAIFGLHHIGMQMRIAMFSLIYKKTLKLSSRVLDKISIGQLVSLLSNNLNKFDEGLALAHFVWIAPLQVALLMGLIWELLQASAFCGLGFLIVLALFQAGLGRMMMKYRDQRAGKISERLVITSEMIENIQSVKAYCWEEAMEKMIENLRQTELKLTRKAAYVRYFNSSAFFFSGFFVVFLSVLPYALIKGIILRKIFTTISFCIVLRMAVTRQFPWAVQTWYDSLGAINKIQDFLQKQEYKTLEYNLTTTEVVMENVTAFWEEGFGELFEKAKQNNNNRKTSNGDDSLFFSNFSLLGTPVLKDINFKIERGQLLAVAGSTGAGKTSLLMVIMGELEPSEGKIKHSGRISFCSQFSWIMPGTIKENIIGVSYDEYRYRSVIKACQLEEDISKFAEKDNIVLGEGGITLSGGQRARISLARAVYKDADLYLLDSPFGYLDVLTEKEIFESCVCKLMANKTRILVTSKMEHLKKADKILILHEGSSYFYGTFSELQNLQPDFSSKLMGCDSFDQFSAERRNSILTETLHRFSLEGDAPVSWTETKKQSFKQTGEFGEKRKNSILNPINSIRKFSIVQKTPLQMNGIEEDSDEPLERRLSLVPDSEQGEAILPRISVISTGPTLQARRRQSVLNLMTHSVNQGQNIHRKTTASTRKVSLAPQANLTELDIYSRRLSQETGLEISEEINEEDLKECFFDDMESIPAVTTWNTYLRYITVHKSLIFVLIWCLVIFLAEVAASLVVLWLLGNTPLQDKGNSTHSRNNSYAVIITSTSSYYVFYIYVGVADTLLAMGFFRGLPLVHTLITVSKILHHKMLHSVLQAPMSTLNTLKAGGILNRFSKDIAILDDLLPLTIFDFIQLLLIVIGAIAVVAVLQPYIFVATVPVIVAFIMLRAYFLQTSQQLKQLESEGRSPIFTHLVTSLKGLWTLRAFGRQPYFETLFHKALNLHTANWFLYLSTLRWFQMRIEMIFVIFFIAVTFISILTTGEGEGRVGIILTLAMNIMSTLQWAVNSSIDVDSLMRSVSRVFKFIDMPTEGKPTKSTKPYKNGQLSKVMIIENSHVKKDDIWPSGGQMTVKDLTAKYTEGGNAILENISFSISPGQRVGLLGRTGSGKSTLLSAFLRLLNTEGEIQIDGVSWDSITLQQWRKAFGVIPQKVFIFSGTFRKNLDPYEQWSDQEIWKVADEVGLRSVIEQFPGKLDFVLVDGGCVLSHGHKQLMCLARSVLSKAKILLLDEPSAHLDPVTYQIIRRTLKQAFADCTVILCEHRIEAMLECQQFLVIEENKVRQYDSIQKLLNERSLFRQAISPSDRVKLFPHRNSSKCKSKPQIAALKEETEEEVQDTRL
Method in brief: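 CFBE41o- bronchial epithelial cells stably expressing F508del-CFTR and halide-sensitive YFP, incubated 24 h with compound at 2 and 10 μM, vehicle (DMSO), or VX-809 (1 μM) as positive control. F508del-CFTR activity at the plasma membrane was then read as the rate of HS-YFP quenching caused by iodide influx.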

[2] = system: Cystic fibrosis transmembrane conductance regulator (Homo sapiens), P13569 [F508del]; experiment: Potentiation of CFTR F508del mutant (unknown origin) expressed in human CFBE41o- cells co-expressing HS-YFP assessed as increase in halide influx measuring HS-YFP quenching measured after acute treatment at 2 to 20 uM for 20 mins in presence of forskolin by fluorescent method; conditions: filed as opener, dose microM 2-20, time 20.0 min
Method in brief: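 CFBE41o- cells stably co-expressing F508del-CFTR and HS-YFP were held 24 h at 32°C to rescue mutant trafficking. Cells were then acutely treated with compound (2 and 20 μM) plus forskolin (20 μM). Controls were forskolin alone and forskolin plus VX-770 (1 μM). Halide influx was read as the HS-YFP quenching rate.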

[3] = system: Cystic fibrosis transmembrane conductance regulator (Homo sapiens), P13569 [F508del]; experiment: (§1) Potentiation of CFTR F508 deletion mutant (unknown origin) expressed in CFBE41o- cells coexpressing HS-YFP assessed as increase in iodide influx measuring HS-YFP quenching incubated for 20 mins in presence of forskolin by fluorescent method; conditions: filed as opener
[4] = target: Cystic fibrosis transmembrane conductance regulator (Homo sapiens, UniProt P13569, F508DEL); experiment: as §1
Cystic fibrosis transmembrane conductance regulator, sequence (P13569 as listed by the source): as above

[5] = system: Cystic fibrosis transmembrane conductance regulator (Homo sapiens), P13569 [F508del]; experiment: Potentiation of CFTR F508 deletion mutant (unknown origin) expressed in CFBE41o- cells coexpressing HS-YFP assessed as increase in halide influx measuring HS-YFP quenching measured after acute treatment at 0.08 to 50 uM after 24 hrs in presence of forskolin by fluorescent method; conditions: filed as opener, dose microM 0.08-50, time 24.0 hrs
Method in brief: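 Concentration-response on CFBE41o- cells co-expressing F508del-CFTR and HS-YFP, pre-incubated 24 h at 32°C to rescue maturation. Compound was added acutely over 80 nM–50 μM with forskolin. Controls were forskolin alone and VX-770 (1 μM). Activity was measured by HS-YFP quenching from halide influx.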

[6] = system: Cystic fibrosis transmembrane conductance regulator (Homo sapiens), P13569 [F508del]; experiment: Potentiation of CFTR F508 deletion mutant (unknown origin) expressed in CFBE41o- cells coexpressing HS-YFP assessed as increase in halide influx measuring HS-YFP quenching measured after acute treatment at 10 uM after 24 hrs in presence of forskolin and CFTR inhibitor-172 by fluorescent method
[7] = system: Cystic fibrosis transmembrane conductance regulator (Homo sapiens), P13569 [F508del]; experiment: Potentiation of CFTR F508 deletion mutant (unknown origin) expressed in CFBE41o- cells coexpressing HS-YFP assessed as increase in halide influx measuring HS-YFP quenching measured after acute treatment at 1 uM after 24 hrs in presence of forskolin and CFTR inhibitor-172 by fluorescent method

Activity [1] | SMILES | also measured
inactive | O=C(O)Cc1csc(NC(=O)c2ccccc2)n1 | –
inactive | COc1cc(C(=O)Nc2nc(CC(=O)O)cs2)cc(OC)c1OC | –
inactive | CCOC(=O)Cc1csc(N(CC)C(=O)c2ccc(I)cc2)n1 | Activity [2]: Active; Emax [3]: 1.9; EC50 [4]: 3200 nM; Activity [5]: Active; Activity [6]: inactive
inactive | CCOC(=O)Cc1csc(NC(=O)c2ccc(Cl)cc2)n1 | –
inactive | CCN(C(=O)c1ccc(I)cc1)c1nc(CC(=O)O)cs1 | –
inactive | CCN(C(=O)c1ccccc1)c1nc(CC(=O)O)cs1 | –
inactive | CCOC(=O)Cc1csc(NC(=O)c2ccccc2)n1 | –
inactive | O=C(O)Cc1csc(NC(=O)c2ccc(I)cc2)n1 | –
– | CC(C)(C)c1cc(C(C)(C)C)c(NC(=O)c2c[nH]c3ccccc3c2=O)cc1O | Activity [7]: inactive
inactive | CCOC(=O)Cc1csc(N(CC)C(=O)c2ccccc2)n1 | –
inactive | CCOC(=O)Cc1csc(NC(=O)c2ccc(I)cc2)n1 | –
inactive | CCN(C(=O)c1cc(OC)c(OC)c(OC)c1)c1nc(CC(=O)O)cs1 | –
inactive | CCOC(=O)Cc1csc(NC(=O)c2cc(OC)c(OC)c(OC)c2)n1 | –
inactive | CCOC(=O)Cc1csc(N(CC)C(=O)c2cc(OC)c(OC)c(OC)c2)n1 | –
inactive | CCOC(=O)Cc1csc(N(CC)C(=O)c2ccc(Cl)cc2)n1 | Activity [2]: Active; Emax [3]: 1.8; EC50 [4]: 1800 nM; Activity [5]: Active; Activity [6]: inactive
inactive | O=C(O)Cc1csc(NC(=O)c2ccc(Cl)cc2)n1 | –
inactive | CCN(C(=O)c1ccc(Cl)cc1)c1nc(CC(=O)O)cs1 | –
